According to ChEMBL document CHEMBL1149179, “Synthesis and biological evaluation of a new class of geldanamycin derivatives as potent inhibitors of Hsp90” (J Med Chem, 2004):

Assays:
Heat shock protein HSP90 [1] = molecular target: T1, Heat shock protein HSP90 (Homo sapiens, UniProt P07900+P08238); assay: […] human epidermal growth factor 2 (Her-2) degradation in MCF-7 cells; type: cell-based; conditions: mcf7
How it was run: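 MCF7 cells in DMEM with 10% FBS and 10 mM HEPES, treated at 65–70% confluence with compound (1000 nM down to 3 nM, half-log steps) for 16 h. Trypsinized cells stained with PE anti-Her-2 or PE isotype control (1 µg/mL, 15 min). Flow cytometry with 10,000 events; control-subtracted mean fluorescence versus DMSO cells. EC50 = 50% Her-2 degradation; n = 2.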

Heat shock protein HSP90 [2] = molecular target: T1, Heat shock protein HSP90; assay: Concentration required to inhibit biotin-GM binding to recombinant heat shock protein 90(rHsp90); type: protein assay
How it was run: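 rHsp90 coated in PBS overnight at 4 °C. Compound at 100–0.3 µM or DMSO for 60 min at 37 °C. Then 10 µM biotinylated geldanamycin 60 min and 20 µg/mL streptavidin-phycoerythrin 60 min, both at 37 °C, with washes between. Fluorescence read at ex 485/em 580 nm, minus an uncoated-well background. % binding inhibition calculated versus DMSO.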

Heat shock protein HSP90 [3] = molecular target: T1, Heat shock protein HSP90; assay: Concentration required to inhibit Bis-ANS activity by recombinant heat shock protein 90 (rHSP90) conformational assay
How it was run: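 Compound at 100–0.3 µM or DMSO for 60 min at 37 °C, then bis-ANS (0.1 mM stock) for 30 min at 37 °C. Fluorescence read at ex 393/em 484 nm, minus a no-protein background. IC50 = 50% inhibition of bis-ANS signal versus DMSO; n = 2.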

Heat shock protein HSP90 [4] = molecular target: T1, Heat shock protein HSP90; assay: Concentration of test compound required for half-maximal inhibition of binding of Heat shock 90 KD protein by MCF-7 cell lysate assay; type: cell-based
How it was run: (§1)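 Lysate incubated ± compound 30 min at 4 °C, then with biotin-GM on streptavidin magnetic beads 1 h at 4 °C. Beads washed three times and boiled in SDS sample buffer. Bound Hsp90 detected by Western blot and band quantitation. IC50 taken as half-maximal inhibition of binding.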

[5] = Ratio of inhibitory concentration of rHsp90 and cell lysate Hsp90
MCF7 = assay: Inhibitory concentration of compound against MCF-7 cells by MTS assay; type: functional, cell-based; conditions: Homo sapiens
How it was run: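 MCF7 cells seeded at 2000/well in DMEM with 10% FBS and left overnight to adhere; final culture volume 100 µL. Viability read with MTS/PMS (mixed 20:1, 20 µL per well) as A490 after 2-4 h, with cell-free medium plus MTS-PMS as background. % viable cells taken relative to untreated cells; IC50 is the concentration giving 50% viable cells; n = 2.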

Heat shock protein HSP90 [6] = molecular target: T1, Heat shock protein HSP90; assay: Concentration of test compound required for inhibition of binding of rHsp90 in MCF-7 cell lysate; type: cell-based; how it was run: as §1

CO[C@H]1/C=C\C=C(/C)C(=O)NC2=CC(=O)C(NC(=O)c3ccc([N+](=O)[O-])cc3)=C(C[C@@H](C)C[C@H](OC)[C@H](O)[C@@H](C)/C=C(\C)[C@@H]1OC(N)=O)C2=O
IC50 (Heat shock protein HSP90 [1]): 300 nM
IC50 (Heat shock protein HSP90 [2]): 3.5 µM
IC50 (Heat shock protein HSP90 [3]): 2 µM

COc1cccc(C(=O)NC2=C3C[C@@H](C)C[C@H](OC)[C@H](O)[C@@H](C)/C=C(\C)[C@H](OC(N)=O)[C@@H](OC)/C=C\C=C(/C)C(=O)NC(=CC2=O)C3=O)c1
IC50 (Heat shock protein HSP90 [1]): 180 nM
IC50 (Heat shock protein HSP90 [2]): 1.3 µM
IC50 (Heat shock protein HSP90 [3]): 0.9 µM

COc1ccc(N2CCN(Cc3ccc(C(=O)NC4=C5C[C@@H](C)C[C@H](OC)[C@H](O)[C@@H](C)/C=C(\C)[C@H](OC(N)=O)[C@@H](OC)/C=C\C=C(/C)C(=O)NC(=CC4=O)C5=O)cc3)CC2)cc1
IC50 (Heat shock protein HSP90 [1]): 220 nM
IC50 (Heat shock protein HSP90 [2]): 3 µM
IC50 (Heat shock protein HSP90 [3]): 1.5 µM

CO[C@H]1/C=C\C=C(/C)C(=O)NC2=CC(=O)C(NC(=O)c3cccs3)=C(C[C@@H](C)C[C@H](OC)[C@H](O)[C@@H](C)/C=C(\C)[C@@H]1OC(N)=O)C2=O
IC50 (Heat shock protein HSP90 [1]): 400 nM
IC50 (Heat shock protein HSP90 [2]): 2 µM
IC50 (Heat shock protein HSP90 [4]): 40 nM
IC50 (Heat shock protein HSP90 [3]): 3 µM
Ratio [5]: 75

CO[C@H]1/C=C\C=C(/C)C(=O)NC2=CC(=O)C(NC(=O)c3ccc(CN4CCN(c5ccc([N+](=O)[O-])cc5)CC4)cc3)=C(C[C@@H](C)C[C@H](OC)[C@H](O)[C@@H](C)/C=C(\C)[C@@H]1OC(N)=O)C2=O
IC50 (Heat shock protein HSP90 [1]): 200 nM
IC50 (Heat shock protein HSP90 [2]): 1 µM
IC50 (Heat shock protein HSP90 [3]): 1.3 µM

CCCN(CCC)Cc1ccc(C(=O)NC2=C3C[C@@H](C)C[C@H](OC)[C@H](O)[C@@H](C)/C=C(\C)[C@H](OC(N)=O)[C@@H](OC)/C=C\C=C(/C)C(=O)NC(=CC2=O)C3=O)cc1
IC50 (Heat shock protein HSP90 [1]): 500 nM
IC50 (Heat shock protein HSP90 [2]): 3 µM
IC50 (Heat shock protein HSP90 [3]): 1.2 µM
IC50 (MCF7): 500 nM

CO[C@H]1/C=C\C=C(/C)C(=O)NC2=CC(=O)C(NC(=O)c3ccccc3)=C(C[C@@H](C)C[C@H](OC)[C@H](O)[C@@H](C)/C=C(\C)[C@@H]1OC(N)=O)C2=O
IC50 (Heat shock protein HSP90 [1]): 200 nM
IC50 (Heat shock protein HSP90 [2]): 4 µM
IC50 (Heat shock protein HSP90 [3]): 3 µM

COc1ccc(C(=O)NC2=C3C[C@@H](C)C[C@H](OC)[C@H](O)[C@@H](C)/C=C(\C)[C@H](OC(N)=O)[C@@H](OC)/C=C\C=C(/C)C(=O)NC(=CC2=O)C3=O)cc1
IC50 (Heat shock protein HSP90 [1]): 400 nM
IC50 (Heat shock protein HSP90 [2]): 5 µM
IC50 (Heat shock protein HSP90 [3]): 4 µM

CO[C@H]1/C=C\C=C(/C)C(=O)NC2=CC(=O)C(NC(=O)OCCCCN3CCOCC3)=C(C[C@@H](C)C[C@H](OC)[C@H](O)[C@@H](C)/C=C(\C)[C@@H]1OC(N)=O)C2=O
IC50 (Heat shock protein HSP90 [1]): 500 nM
IC50 (Heat shock protein HSP90 [2]): 1 µM
IC50 (Heat shock protein HSP90 [4]): 10 nM
IC50 (Heat shock protein HSP90 [3]): 1 µM
Ratio [5]: 100

CO[C@H]1/C=C\C=C(/C)C(=O)NC2=CC(=O)C(NC(=O)OCC(C)C)=C(C[C@@H](C)C[C@H](OC)[C@H](O)[C@@H](C)/C=C(\C)[C@@H]1OC(N)=O)C2=O
IC50 (Heat shock protein HSP90 [1]): 120 nM
IC50 (Heat shock protein HSP90 [2]): 4 µM
IC50 (Heat shock protein HSP90 [6]): 3 nM
IC50 (Heat shock protein HSP90 [3]): 4 µM
IC50 (MCF7): 180 nM
Ratio [5]: 1330

CO[C@H]1/C=C\C=C(/C)C(=O)NC2=CC(=O)C(c3ccccc3)=C(C[C@@H](C)C[C@H](OC)[C@H](O)[C@@H](C)/C=C(\C)[C@@H]1OC(N)=O)C2=O
IC50 (Heat shock protein HSP90 [1]): 280 nM
IC50 (Heat shock protein HSP90 [2]): 3 µM
IC50 (Heat shock protein HSP90 [4]): 70 nM
IC50 (Heat shock protein HSP90 [3]): 3 µM
Ratio [5]: 43

COc1ccccc1C(=O)NC1=C2C[C@@H](C)C[C@H](OC)[C@H](O)[C@@H](C)/C=C(\C)[C@H](OC(N)=O)[C@@H](OC)/C=C\C=C(/C)C(=O)NC(=CC1=O)C2=O
IC50 (Heat shock protein HSP90 [1]): 180 nM
IC50 (Heat shock protein HSP90 [2]): 1.1 µM
IC50 (Heat shock protein HSP90 [3]): 1 µM

CO[C@H]1/C=C\C=C(/C)C(=O)NC2=CC(=O)C(NC(=O)c3ccc(CN4CCN(C)CC4)cc3)=C(C[C@@H](C)C[C@H](OC)[C@H](O)[C@@H](C)/C=C(\C)[C@@H]1OC(N)=O)C2=O
IC50 (Heat shock protein HSP90 [1]): 800 nM
IC50 (Heat shock protein HSP90 [2]): 5 µM
IC50 (Heat shock protein HSP90 [4]): 120 nM
IC50 (Heat shock protein HSP90 [3]): 8 µM
Ratio [5]: 67

CO[C@H]1/C=C\C=C(/C)C(=O)NC2=CC(=O)C(c3cccs3)=C(C[C@@H](C)C[C@H](OC)[C@H](O)[C@@H](C)/C=C(\C)[C@@H]1OC(N)=O)C2=O
IC50 (Heat shock protein HSP90 [1]): 250 nM
IC50 (Heat shock protein HSP90 [2]): 1.7 µM
IC50 (Heat shock protein HSP90 [4]): 55 nM
IC50 (Heat shock protein HSP90 [3]): 1.7 µM
Ratio [5]: 31

CO[C@H]1/C=C\C=C(/C)C(=O)NC2=CC(=O)C(NC(=O)c3ccc(CN4CCCCC4)cc3)=C(C[C@@H](C)C[C@H](OC)[C@H](O)[C@@H](C)/C=C(\C)[C@@H]1OC(N)=O)C2=O
IC50 (Heat shock protein HSP90 [1]): > 10000 nM
IC50 (Heat shock protein HSP90 [2]): 2.5 µM
IC50 (Heat shock protein HSP90 [3]): 2.1 µM

CO[C@H]1/C=C\C=C(/C)C(=O)NC2=CC(=O)C(NC(=O)c3ccc(CN4CCc5ccccc5C4)cc3)=C(C[C@@H](C)C[C@H](OC)[C@H](O)[C@@H](C)/C=C(\C)[C@@H]1OC(N)=O)C2=O
IC50 (Heat shock protein HSP90 [1]): 200 nM
IC50 (Heat shock protein HSP90 [2]): 1 µM
IC50 (Heat shock protein HSP90 [3]): 1.5 µM

CO[C@H]1/C=C\C=C(/C)C(=O)NC2=CC(=O)C(NC(=O)C(C)=O)=C(C[C@@H](C)C[C@H](OC)[C@H](O)[C@@H](C)/C=C(\C)[C@@H]1OC(N)=O)C2=O
IC50 (Heat shock protein HSP90 [1]): 1700 nM
IC50 (Heat shock protein HSP90 [2]): 15 µM
IC50 (Heat shock protein HSP90 [3]): 20 µM

CO[C@H]1/C=C\C=C(/C)C(=O)NC2=CC(=O)C(NC(=O)c3cccc(CCl)c3)=C(C[C@@H](C)C[C@H](OC)[C@H](O)[C@@H](C)/C=C(\C)[C@@H]1OC(N)=O)C2=O
IC50 (Heat shock protein HSP90 [1]): 1000 nM
IC50 (Heat shock protein HSP90 [3]): 10 µM

CO[C@H]1/C=C\C=C(/C)C(=O)NC2=CC(=O)C(NC(=O)c3ccco3)=C(C[C@@H](C)C[C@H](OC)[C@H](O)[C@@H](C)/C=C(\C)[C@@H]1OC(N)=O)C2=O
IC50 (Heat shock protein HSP90 [1]): 500 nM
IC50 (Heat shock protein HSP90 [2]): 4 µM
IC50 (Heat shock protein HSP90 [3]): 4 µM

CCOC(=O)NC1=C2C[C@@H](C)C[C@H](OC)[C@H](O)[C@@H](C)/C=C(\C)[C@H](OC(N)=O)[C@@H](OC)/C=C\C=C(/C)C(=O)NC(=CC1=O)C2=O
IC50 (Heat shock protein HSP90 [1]): 260 nM
IC50 (Heat shock protein HSP90 [2]): 3 µM
IC50 (Heat shock protein HSP90 [3]): 3 µM

CO[C@H]1/C=C\C=C(/C)C(=O)NC2=CC(=O)C(NC(=O)c3ccc(F)cc3)=C(C[C@@H](C)C[C@H](OC)[C@H](O)[C@@H](C)/C=C(\C)[C@@H]1OC(N)=O)C2=O
IC50 (Heat shock protein HSP90 [1]): 250 nM
IC50 (Heat shock protein HSP90 [2]): 1.5 µM
IC50 (Heat shock protein HSP90 [3]): 1.5 µM

CO[C@H]1/C=C\C=C(/C)C(=O)NC2=CC(=O)C(NC(=O)c3ccc(CN4CCN(C5CCCCC5)CC4)cc3)=C(C[C@@H](C)C[C@H](OC)[C@H](O)[C@@H](C)/C=C(\C)[C@@H]1OC(N)=O)C2=O
IC50 (Heat shock protein HSP90 [1]): 600 nM
IC50 (Heat shock protein HSP90 [2]): 5.5 µM
IC50 (Heat shock protein HSP90 [3]): 5.8 µM

CO[C@H]1/C=C\C=C(/C)C(=O)NC2=CC(=O)C(NC(=O)c3ccc(CCl)cc3)=C(C[C@@H](C)C[C@H](OC)[C@H](O)[C@@H](C)/C=C(\C)[C@@H]1OC(N)=O)C2=O
IC50 (Heat shock protein HSP90 [1]): 550 nM
IC50 (Heat shock protein HSP90 [2]): 4 µM
IC50 (Heat shock protein HSP90 [3]): 2 µM

C=CCNC(=O)NC1=C2C[C@@H](C)C[C@H](OC)[C@H](O)[C@@H](C)/C=C(\C)[C@H](OC(N)=O)[C@@H](OC)/C=C\C=C(/C)C(=O)NC(=CC1=O)C2=O
IC50 (Heat shock protein HSP90 [1]): > 10000 nM
IC50 (Heat shock protein HSP90 [2]): 35 µM

CO[C@H]1/C=C\C=C(/C)C(=O)NC2=CC(=O)C(NC(=O)OCc3ccc(OC(C)=O)cc3)=C(C[C@@H](C)C[C@H](OC)[C@H](O)[C@@H](C)/C=C(\C)[C@@H]1OC(N)=O)C2=O
IC50 (Heat shock protein HSP90 [1]): 50 nM
IC50 (Heat shock protein HSP90 [2]): 1 µM
IC50 (Heat shock protein HSP90 [3]): 2.5 µM
IC50 (MCF7): 40 nM
